The record followed here is ChEMBL document CHEMBL1240409, “Design, synthesis and evaluation of (E)-alpha-benzylthio chalcones as novel inhibitors of BCR-ABL kinase” (Bioorg Med Chem, 2010).

For one experiment, the system named is K562. The experiment can be described thus: Growth inhibition of human K562 cells expressing p210Bcr/Abl after 96 hrs by trypan blue exclusion assay. The experiment is classed as functional, cell-based. Conditions: K562, 96 h. An outline of the steps: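 K562 cells were kept in RPMI with 10% FBS and penicillin–streptomycin at 37 °C under 5% CO2. Cells were seeded at 1 × 10^5 cells/mL with a range of compound concentrations, using DMSO as the negative control. After 96 h, viability was counted by Trypan blue exclusion and expressed as percent of DMSO control to derive GI50.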

For the next experiment, the system named is DU-145. The experiment can be described thus: Growth inhibition of human DU145 cells after 96 hrs by trypan blue exclusion assay. The experiment is classed as functional. Conditions: DU-145, 96 h.

SMILES strings stand for the structures. Some results are limits rather than exact numbers.

Broadly, the GI50 is the concentration that inhibits growth by half. Low readings indicate greater sensitivity of the cells, high ones lower sensitivity of the cells.

Consider `CN(C)c1ccc(/C=C(\C(=O)c2ccc(Cl)cc2)S(=O)(=O)c2ccc(Br)cc2)cc1`, for which the GI50 in the experiment with K562 is 50 µM; with DU-145 it was more than 100 µM.
Take `COc1ccc(/C=C(\C(=O)c2ccc(Br)cc2)S(=O)(=O)Cc2ccc(F)cc2)cc1`: the 50% growth inhibitory concentration (GI50) in the experiment on K562 and with DU-145 was 25 µM in each case.
For the compound `Cc1ccc(S(=O)(=O)/C(=C/c2ccc(C)s2)C(=O)c2ccc(Br)cc2)cc1`, the GI50 in the experiment on K562 was 50 µM; in the experiment with DU-145 it was 25 µM.
For `COc1ccc(/C=C(\C(=O)c2ccc(Cl)cc2)S(=O)(=O)Cc2ccc(Cl)cc2)c(OC)c1OC`, the GI50 was 1 µM in the experiment with K562 and 10 µM with DU-145.
For `Cc1ccc(/C=C(\C(=O)c2ccc(Br)cc2)S(=O)(=O)Cc2ccc(F)cc2)s1`, the GI50 in the experiment with K562 and in the experiment with DU-145 was 1 µM each time.
For `O=C(/C(=C\c1ccc(F)cc1F)S(=O)(=O)c1ccc(Cl)cc1)c1ccc(Br)cc1`, the GI50 in the experiment on K562 and in the experiment on DU-145 was 25 µM each time.
Regarding `O=C(/C(=C\c1ccc(O)cc1O)SCc1cccc(Cl)c1)c1ccc(Br)cc1`, the GI50 in the experiment on K562 was found to be 25 µM; with DU-145 it was 50 µM.
`O=C(/C(=C\c1ccc(Cl)c([N+](=O)[O-])c1)Sc1ccc(Br)cc1)c1ccc(Br)cc1`: the 50% growth inhibitory concentration (GI50) in the experiment with K562 was determined as 1 µM; in the experiment with DU-145, 10 µM.
For the compound `O=C(/C(=C\c1ccc(Br)c(O)c1)S(=O)(=O)c1ccc(Br)cc1)c1ccc(Br)cc1`, the GI50 with K562 and in the experiment on DU-145 was 50 µM throughout.
With `O=C(/C(=C\c1ccc(O)c(C(=O)O)c1)SCc1ccc(Br)cc1)c1ccc(Br)cc1`, the GI50 with K562 came out at 25 µM; in the experiment on DU-145 it was 10 µM.
As for `O=C(O)c1cc(/C=C(\C(=O)c2c(F)c(F)c(F)c(F)c2F)S(=O)(=O)c2ccc(Br)cc2)ccc1O`, the 50% growth inhibitory concentration (GI50) in the experiment on K562 and in the experiment on DU-145 was more than 100 µM each time.
As for `O=C(/C(=C\c1c(O)cc(O)cc1O)S(=O)(=O)c1ccc(Br)cc1)c1ccc(Cl)cc1`, the GI50 with K562 and with DU-145 was more than 100 µM each time.
As for `Cc1ccc(S/C(=C/c2ccc(Oc3ccccc3)cc2)C(=O)c2ccc(Br)cc2)cc1`, the GI50 was more than 100 µM in the experiment with K562 and 1 µM with DU-145.
With `O=C(/C(=C\c1cc(Br)c(O)c(Br)c1)SCc1ccc(Br)cc1)c1ccc(Br)cc1`, the figures for the GI50 with K562 and in the experiment on DU-145 were 10 µM and 1 µM, respectively.
Turning to `Cc1ccc(CS/C(=C/c2ccc(Cl)c([N+](=O)[O-])c2)C(=O)c2ccc(C(=O)O)cc2)cc1`, the 50% growth inhibitory concentration (GI50) in the experiment on K562 and in the experiment on DU-145 was 1 µM in each case.
In the case of `O=C(/C(=C\c1ccc(Cl)cc1)S(=O)(=O)c1ccc(Br)cc1)c1ccc(Br)cc1`, the GI50 in the experiment on K562 and with DU-145 was 50 µM throughout.
As to `O=C(/C(=C\c1ccc(O)c([N+](=O)[O-])c1)S(=O)(=O)c1ccc(I)cc1)c1ccc(Br)cc1`, the concentration for 50% growth inhibition (GI50) in the experiment on K562 and with DU-145 was 25 µM in each case.
For the compound `Cc1ccc(S/C(=C/c2c[nH]c3ccc(Br)cc23)C(=O)c2ccc(Cl)cc2)cc1`, the concentration for 50% growth inhibition (GI50) in the experiment with K562 and in the experiment on DU-145 was 1 µM in each case.
With `Cc1ccc(CS/C(=C/c2cccc(Cl)c2Cl)C(=O)c2ccc(Cl)cc2)cc1`, the GI50 in the experiment on K562 and with DU-145 was 25 µM each time.
Regarding `O=C(C(=Cc1ccc(I)cc1)S(=O)(=O)Cc1ccc(I)cc1)c1ccc(Br)cc1`, the GI50 in the experiment with K562 is more than 50 µM; in the experiment with DU-145 it was 20 µM.
Consider `COc1cc(/C=C(/Sc2ccc(Br)cc2)C(=O)c2ccc(Br)cc2)ccc1F`, for which the GI50 was 1 µM in the experiment on K562 and 10 µM in the experiment on DU-145.
Consider `Cc1ccc(CS/C(=C/c2cc([N+](=O)[O-])ccc2F)C(=O)c2ccc(Cl)cc2)cc1`, for which the GI50 in the experiment on K562 and in the experiment with DU-145 was 1 µM throughout.
Turning to `Cc1ccc(S(=O)(=O)/C(=C/c2c(O)cc(O)cc2O)C(=O)c2ccc(Br)cc2)cc1`, the concentration for 50% growth inhibition (GI50) with K562 and with DU-145 was more than 100 µM in each case.
On to `CCOc1ccc(/C=C(/Sc2ccc(C)cc2)C(=O)c2ccc(Br)cc2)cc1OC`, for which the results for the GI50 with K562 and with DU-145 were 1 µM and 50 µM, respectively.
For `CN(C)c1ccc(/C=C(/SCc2ccc(Cl)cc2)C(=O)c2ccc(Cl)cc2)cc1`, the GI50 with K562 was 10 µM; in the experiment on DU-145, more than 100 µM.
Consider `Cc1ccc(CS/C(=C/c2ccc(Br)cc2)C(=O)c2ccc(Cl)cc2)cc1`, for which the 50% growth inhibitory concentration (GI50) came to 1 µM in the experiment on K562 and 10 µM in the experiment with DU-145.
Taken in the same sequence, the figures for `O=C(/C(=C\c1c(O)cc(O)cc1O)Sc1ccccc1Br)c1ccc(Br)cc1` were more than 100 µM and more than 100 µM.
For the compound `O=C(O)c1ccc(C(=O)/C(=C\c2ccc(Br)cc2)SCc2ccc(F)cc2)cc1`, the GI50 in the experiment on K562 and in the experiment on DU-145 was more than 100 µM in each case.
With `COc1cc(OC)c(/C=C(/SCc2ccc(F)cc2)C(=O)c2ccc(Br)cc2)c(OC)c1`, the GI50 with K562 and in the experiment on DU-145 was 1 µM in each case.
As for `CCOc1ccc(/C=C(\C(=O)c2ccc(Br)cc2)S(=O)(=O)c2ccc(C)cc2)cc1OC`, the GI50 in the experiment with K562 and in the experiment on DU-145 was 1 µM in each case.
As for `Cc1ccc(CS/C(=C/c2ccccc2OCc2ccccc2)C(=O)c2ccc(Cl)cc2)cc1`, the GI50 in the experiment with K562 and in the experiment on DU-145 was 1 µM in each case.
`O=C(/C(=C\c1ccc(O)c([N+](=O)[O-])c1)Sc1ccccc1Br)c1ccc(Br)cc1`: the GI50 in the experiment on K562 and in the experiment with DU-145 was 10 µM each time.
`O=C(/C(=C\c1ccc([N+](=O)[O-])c(O)c1)SCc1ccc(Br)cc1)c1ccc(C(F)(F)F)cc1`: the GI50 with K562 and in the experiment on DU-145 was 1 µM throughout.
As to `CSc1ccc(/C=C(/Sc2ccc(C)cc2)C(=O)c2ccc(Br)cc2)cc1`, the values for the GI50 in the experiment with K562 and with DU-145 were 1 µM and 50 µM, respectively.
`COc1ccccc1/C=C(/Sc1ccc(C)cc1)C(=O)c1ccc(Br)cc1`: the GI50 was determined as 1 µM in the experiment with K562 and 9 µM in the experiment with DU-145.
For `Cc1cc(C)cc(/C=C(/SCc2ccc(Cl)cc2)C(=O)c2ccc(Cl)cc2)c1`, the GI50 in the experiment with K562 and with DU-145 was 10 µM in each case.
For `CN(C)c1ccc(/C=C(/SCc2ccc(Cl)cc2)C(=O)c2ccc(C(=O)O)cc2)cc1`, the GI50 with K562 and in the experiment with DU-145 was 1 µM throughout.
For `Cc1ccc(C)c(/C=C(/SCc2ccc(F)cc2)C(=O)c2ccc(Br)cc2)c1`, the GI50 with K562 worked out at 50 µM; in the experiment with DU-145 it was 1 µM.
Take `O=C(/C(=C\c1csc([N+](=O)[O-])c1)S(=O)(=O)c1ccc(Br)cc1)c1ccc(Br)cc1`: the GI50 with K562 and in the experiment on DU-145 was 1 µM in each case.
In the case of `CSc1ccc(/C=C(/SCc2ccc(Cl)cc2)C(=O)c2ccc(Cl)cc2)cc1`, the figures for the GI50 with K562 and in the experiment with DU-145 were 1 µM and 25 µM, respectively.
Take `COc1ccc(S/C(=C/c2ccccc2OCc2ccccc2)C(=O)c2ccc(Cl)cc2)cc1`: the GI50 in the experiment with K562 and with DU-145 was 1 µM in each case.
Consider `COc1ccccc1/C=C(/SCc1ccc(Cl)cc1)C(=O)c1ccc(Br)cc1`, for which the GI50 in the experiment on K562 came to 10 µM; in the experiment on DU-145 it was 1 µM.
`O=C(/C(=C\c1ccc(Br)cc1)Sc1ccc(Br)cc1)c1ccc(Br)cc1`: the GI50 with K562 was found to be 2.5 µM; in the experiment with DU-145, 1 µM.
With `Cc1ccc(S/C(=C/c2c[nH]c3ccc(Cl)cc23)C(=O)c2ccc(Cl)cc2)cc1`, the GI50 in the experiment on K562 and with DU-145 was 1 µM in each case.
Consider `O=C(/C(=C\c1ccc(OCc2ccccc2)cc1)SCc1cccc(Cl)c1)c1ccc(Br)cc1`, for which the GI50 with K562 and in the experiment on DU-145 was 1 µM throughout.
On to `Cc1ccc(C(=O)/C(=C\c2ccc(N(C)C)cc2)S(=O)(=O)c2ccc(Cl)cc2)cc1`, for which the GI50 in the experiment with K562 and in the experiment on DU-145 was 50 µM in each case.
As to `COc1ccccc1/C=C(\C(=O)c1ccc(Br)cc1)S(=O)(=O)Cc1ccc(F)cc1`, the GI50 with K562 and in the experiment on DU-145 was 25 µM each time.
In the case of `Cc1ccc(S(=O)(=O)/C(=C/c2ccc(F)cc2F)C(=O)c2ccc(Br)cc2)cc1`, the GI50 with K562 and in the experiment with DU-145 was more than 100 µM in each case.
In the case of `O=C(/C(=C\c1ccc(OCc2ccccc2)cc1)SCc1ccc(Cl)cc1)c1ccc(Cl)cc1`, the concentration for 50% growth inhibition (GI50) in the experiment with K562 came to 10 µM; with DU-145, 1 µM.
Taken in the same sequence, the figures for `O=C(/C(=C\c1ccc(Cl)cc1)SCc1ccc(F)cc1)c1ccc(Cl)cc1` were 1 µM and 10 µM.
With `O=C(/C(=C\c1c[nH]c2ccc(Cl)cc12)SCc1ccc(F)cc1)c1ccc(Br)cc1`, the GI50 in the experiment on K562 and with DU-145 was 1 µM each time.
With `Cc1ccsc1/C=C(/SCc1ccccc1F)C(=O)c1ccc(Cl)cc1`, the GI50 with K562 and in the experiment with DU-145 was 50 µM in each case.
In the case of `Cc1cc(C)cc(/C=C(/SCc2ccc(Br)cc2)C(=O)c2ccccc2Cl)c1`, the 50% growth inhibitory concentration (GI50) in the experiment with K562 and with DU-145 was 10 µM throughout.
As to `COc1ccc(/C=C(/SCc2ccc(Cl)cc2)C(=O)c2ccc(Cl)cc2)cc1`, the GI50 in the experiment with K562 turned out to be 1 µM; in the experiment on DU-145, 10 µM.
For `COc1ccc(/C=C(\C(=O)c2ccc(Cl)cc2)S(=O)(=O)c2ccc(Br)cc2)cc1`, the GI50 in the experiment with K562 and in the experiment on DU-145 was 10 µM each time.
For the compound `COc1ccc(/C=C(/SCc2ccc(Cl)cc2)C(=O)c2ccc(Br)cc2)cc1O`, the GI50 with K562 and with DU-145 was 1 µM throughout.
Consider `O=C(/C(=C\c1ccccc1OCc1ccccc1)SCc1ccc(Cl)c(Cl)c1)c1ccc(Cl)cc1`, for which the GI50 with K562 and with DU-145 was 10 µM in each case.
For the compound `CSc1ccc(/C=C(\C(=O)c2ccc(Br)cc2)S(=O)(=O)c2ccc(C)cc2)cc1`, the GI50 in the experiment on K562 and with DU-145 was 1 µM in each case.
With `COc1cc(/C=C(/Sc2ccc(Br)cc2)C(=O)c2ccc(Br)cc2)ccc1O`, the GI50 in the experiment on K562 and in the experiment on DU-145 was 1 µM in each case.
Take `Cc1ccc(S/C(=C/c2ccc(Cl)c(Cl)c2)C(=O)c2ccc(Br)cc2)cc1`: the GI50 in the experiment with K562 and in the experiment with DU-145 was 50 µM in each case.
Regarding `CN(C)c1ccc(/C=C(/SCc2ccc(Cl)c(Cl)c2)C(=O)c2ccc(Cl)cc2)cc1`, the GI50 with K562 and in the experiment on DU-145 was 50 µM each time.
For the compound `O=C(O)c1ccc(C(=O)/C(=C\c2ccc(Br)c([N+](=O)[O-])c2)SCc2ccccc2Cl)cc1`, the GI50 with K562 and in the experiment on DU-145 was 1 µM throughout.
